Source: ChEMBL document CHEMBL1122130, “Nonsteroidal antiinflammatory agents. 1. 10,11-Dihydro-11-oxodibenz[b, f]oxepinacetic acids and related compounds” (J Med Chem, 1982)

Columns and labels:
[1] = species: Mus musculus; assay: Effective dose for analgesic activity in mice; assay type: functional
How it was run: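 Female ddN mice (18-22 g; 5-15 per dose) received compound in 0.5% aqueous tragacanth. Writhing was induced by intraperitoneal 0.03% phenylquinone, and writhes were counted over 15 min. ED50 was calculated by Litchfield–Wilcoxon.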

[2] = tested on: Rattus norvegicus; assay: Effective dose for antiinflammatory activity in carrageenan paw edema assay in rats after oral administration; assay type: functional
How it was run: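 Male Wistar rats (120-150 g; 5-10 per dose) were dosed orally in 0.5% aqueous tragacanth. Edema was induced by subcutaneous injection of 1% aqueous carrageenan into the left hind paw.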

[3] = Lethal dose determined in rats when administered perorally; assay type: toxicity, organism-based; conditions: rat, in vivo, po
How it was run: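 Male Wistar rats (150-230 g), dosed orally with compound dissolved or suspended in 0.5% aqueous tragacanth. LD50 taken from mortality over 7 days and calculated by the Litchfield-Wilcoxon method.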

[4] = tested on: Rattus norvegicus; assay: Compound was evaluated for the induction no of gastric ulcers in rats when administered perorally; assay type: functional, Stomach
How it was run: (§1)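 Male Wistar rats were fasted 24 h and given compound once orally in 0.5% aqueous tragacanth. Stomachs were removed 6 h later and examined macroscopically. UD50 (dose causing ulcers in 50% of rats) was taken from each compound's regression line.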

[5] = tested on: Rattus norvegicus; assay: Compound was evaluated for the induction of gastric ulcers in rats after oral administration; assay type: functional; conditions: Stomach; how it was run: as §1
[6] = species: Rattus norvegicus; assay: Analgesic activity measured as silver nitrate induced arthritic pain in rats; assay type: functional
How it was run: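 Pain in the arthritic rat paw was provoked with silver nitrate. Compounds were given in 0.5% aqueous tragacanth, and ED50 was calculated by the Litchfield–Wilcoxon method.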

[7] = species: Rattus norvegicus; assay: Antipyretic activity measured as yeast induced fever assay in rats; assay type: functional
How it was run: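 Male Wistar rats (350-500 g); hyperthermia induced by subcutaneous injection of 15% yeast suspension. Test compounds dissolved or suspended in 0.5% aqueous tragacanth and administered. ED50 calculated by the Litchfield–Wilcoxon method.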

[8] = tested on: Rattus norvegicus; assay: compound was evaluated for the induction no of gastric ulcers in rats when administered perorally; assay type: functional, Stomach; how it was run: as §1

SMILES | ED50 [1] | ED50 [2] | other results
O=C(O)Cc1ccc2c(c1)C(=O)Cc1cc(F)ccc1O2 | > 100 mg/kg | ≥ 80 mg/kg | 
O=C(O)Cc1ccc2c(c1)C=Cc1ccc(Cl)cc1O2 | 9.53 mg/kg | 61.4 mg/kg | 
O=C(O)Cc1ccc2c(c1)C(O)Cc1cc(F)ccc1O2 (stereo not given) | > 100 mg/kg | > 80 mg/kg | 
O=C(O)Cc1ccc2c(c1)Oc1ccccc1NC2=O | > 100 mg/kg | > 80 mg/kg | 
O=C(O)Cc1ccc2c(c1)C(O)Cc1cc(Cl)ccc1O2 (stereo not given) | > 100 mg/kg | > 80 mg/kg | 
O=C(O)Cc1ccc2c(c1)Oc1ccccc1CC2=O | ≥ 100 mg/kg | 56.9 mg/kg | 
Cc1ccc2c(c1)CC(=O)c1cc(C(C)C(=O)O)ccc1S2 (stereo not given) | 3.1 mg/kg |  | LD50 [3]: > 100 mg/kg; UD50 [4]: 11.3 mg/kg
O=C(O)Cc1ccc2c(c1)C(O)Cc1ccccc1O2 (stereo not given) | 44.6 mg/kg | 24.3 mg/kg | 
Cc1ccc2c(c1)C=Cc1cc(CC(=O)O)ccc1O2 | > 100 mg/kg | > 80 mg/kg | 
O=C(O)Cc1ccc2c(c1)C(=O)Cc1cc(Cl)ccc1O2 | ≥ 100 mg/kg | ≥ 80 mg/kg | 
Cc1ccc2c(c1)CC(O)c1cc(CC(=O)O)ccc1O2 (stereo not given) | > 100 mg/kg | > 80 mg/kg | 
O=C(O)Cc1ccc2c(c1)C(=O)Cc1ccccc1O2 | 34.4 mg/kg | 10.8 mg/kg | 
CC(C(=O)O)c1ccc2c(c1)C(=O)Cc1ccccc1O2 (stereo not given) | 17.8 mg/kg |  | 
CC(C(=O)O)c1ccc2c(c1)C(=O)Nc1ccccc1O2 (stereo not given) | > 100 mg/kg | > 80 mg/kg | 
O=C(O)Cc1ccc2c(c1)C=Cc1ccccc1O2 | > 100 mg/kg | 28.3 mg/kg | 
Cc1ccc2c(c1)CC(=O)c1cc(CC(=O)O)ccc1O2 | 13.8 mg/kg |  | 

SMILES | ED50 [1] | ED50 [2] | other results
O=C(O)Cc1ccc2c(c1)C=Cc1cc(Cl)ccc1O2 | > 100 mg/kg | > 80 mg/kg | 
O=C(O)Cc1ccc2c(c1)C(=O)Cc1ccc(Cl)cc1O2 | > 100 mg/kg | ≥ 80 mg/kg | 
O=C(O)Cc1ccc2c(c1)C(=O)Nc1ccccc1O2 | > 100 mg/kg | > 80 mg/kg | 
CC(C(=O)O)c1ccc2c(c1)C(O)Cc1ccccc1O2 (stereo not given) | > 100 mg/kg | > 80 mg/kg | 
O=C(O)Cc1ccc2c(c1)Oc1ccccc1CC2O (stereo not given) | > 100 mg/kg | > 80 mg/kg | 
Cc1ccc2c(c1)C=Cc1cc(C(C)C(=O)O)ccc1S2 (stereo not given) | > 100 mg/kg | > 80 mg/kg | 
O=C(O)Cc1ccc2c(c1)C(O)Cc1ccc(Cl)cc1O2 (stereo not given) | > 100 mg/kg | > 80 mg/kg | 
O=C(O)Cc1ccc2c(c1)C=Cc1cc(F)ccc1O2 | > 100 mg/kg | > 80 mg/kg | 
O=C(O)Cc1ccc2c(c1)Oc1ccccc1C=C2 | > 100 mg/kg | > 80 mg/kg | 
CC(C(=O)O)c1ccc2c(c1)C=Cc1ccccc1O2 (stereo not given) | > 100 mg/kg | ≥ 80 mg/kg | 
Cc1ccc2c(c1)C=Cc1cc(C(C)C(=O)O)ccc1O2 (stereo not given) | > 100 mg/kg | > 80 mg/kg | 
Cc1ccc2c(c1)CC(O)c1cc(C(C)C(=O)O)ccc1S2 (stereo not given) | > 100 mg/kg | > 80 mg/kg | 
Cc1ccc2c(c1)CC(O)c1cc(C(C)C(=O)O)ccc1O2 (stereo not given) | > 100 mg/kg | > 80 mg/kg | 
Cc1ccc2c(c1)CC(=O)c1cc(C(C)C(=O)O)ccc1O2 (stereo not given) [BERMOPROFEN] | 6.51 mg/kg |  | LD50 [3]: 147 mg/kg; ED50 [5]: 13.8 mg/kg
COc1ccc2c(c1)c(CC(=O)O)c(C)n2C(=O)c1ccc(Cl)cc1 [INDOMETHACIN] | 0.62 mg/kg |  | LD50 [3]: 18.5 mg/kg; ED50 [6]: 4.3 mg/kg; ED50 [7]: 0.22 mg/kg; UD50 [8]: 8 mg/kg
